Reference: the M2OR odorant receptor database

Columns and labels:
Details in all cases: stereoisomer not certain
UniProt Q8VF24 = target: T1, UniProt Q8VF24
T1 sequence (whole entry): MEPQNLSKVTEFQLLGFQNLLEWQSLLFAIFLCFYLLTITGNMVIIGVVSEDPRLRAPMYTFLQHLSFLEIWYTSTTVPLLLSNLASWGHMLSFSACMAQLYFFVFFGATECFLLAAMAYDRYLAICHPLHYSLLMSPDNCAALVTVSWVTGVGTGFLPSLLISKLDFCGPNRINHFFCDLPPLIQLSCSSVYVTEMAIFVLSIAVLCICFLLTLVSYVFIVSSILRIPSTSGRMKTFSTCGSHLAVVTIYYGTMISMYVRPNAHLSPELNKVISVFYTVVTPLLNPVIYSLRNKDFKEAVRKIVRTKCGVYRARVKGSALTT
Summary of the method: (§1)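 Each entry records the cell line, G-protein, co-transfected protein and tags used. Methods varied with the source, often transient luciferase assays in mammalian cell lines. A receptor–molecule pair is called responsive (active) if the original authors judged its signal statistically different from baseline and non-responsive (inactive) otherwise.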

UniProt Q8VF43 = target: T2, UniProt Q8VF43
T2 sequence (whole entry): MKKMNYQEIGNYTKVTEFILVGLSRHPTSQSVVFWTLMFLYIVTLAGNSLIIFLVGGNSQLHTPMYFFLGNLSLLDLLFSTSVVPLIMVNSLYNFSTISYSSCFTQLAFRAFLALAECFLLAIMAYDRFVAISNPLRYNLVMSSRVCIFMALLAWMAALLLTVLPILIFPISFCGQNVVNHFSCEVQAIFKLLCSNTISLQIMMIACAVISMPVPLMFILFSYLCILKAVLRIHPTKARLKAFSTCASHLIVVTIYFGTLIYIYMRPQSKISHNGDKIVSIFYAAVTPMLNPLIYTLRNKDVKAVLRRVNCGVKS
Summary of the method: as §1

UniProt Q8VF44 = target: T3, UniProt Q8VF44
T3 sequence (whole entry): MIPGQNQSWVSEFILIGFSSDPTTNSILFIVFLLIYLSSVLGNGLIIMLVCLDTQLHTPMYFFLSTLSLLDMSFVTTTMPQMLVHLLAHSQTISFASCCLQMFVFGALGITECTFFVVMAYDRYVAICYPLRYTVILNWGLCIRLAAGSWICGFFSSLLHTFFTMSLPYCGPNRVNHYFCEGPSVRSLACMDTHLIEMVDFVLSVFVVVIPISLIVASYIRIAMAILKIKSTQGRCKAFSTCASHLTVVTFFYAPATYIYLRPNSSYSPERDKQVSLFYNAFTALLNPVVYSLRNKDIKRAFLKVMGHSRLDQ
Summary of the method: as §1

UniProt Q8VF52 = target: T4, UniProt Q8VF52
T4 sequence (whole entry): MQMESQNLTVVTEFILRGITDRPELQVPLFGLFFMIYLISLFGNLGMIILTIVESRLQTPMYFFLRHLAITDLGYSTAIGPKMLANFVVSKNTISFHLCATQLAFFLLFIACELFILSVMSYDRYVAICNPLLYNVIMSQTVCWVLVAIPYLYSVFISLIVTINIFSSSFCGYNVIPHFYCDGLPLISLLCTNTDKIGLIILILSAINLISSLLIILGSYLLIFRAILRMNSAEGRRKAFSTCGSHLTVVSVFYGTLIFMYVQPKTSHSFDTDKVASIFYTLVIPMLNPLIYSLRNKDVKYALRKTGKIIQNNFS
Summary of the method: as §1

UniProt Q8VFG6 = target: T5, UniProt Q8VFG6
T5 sequence (whole entry): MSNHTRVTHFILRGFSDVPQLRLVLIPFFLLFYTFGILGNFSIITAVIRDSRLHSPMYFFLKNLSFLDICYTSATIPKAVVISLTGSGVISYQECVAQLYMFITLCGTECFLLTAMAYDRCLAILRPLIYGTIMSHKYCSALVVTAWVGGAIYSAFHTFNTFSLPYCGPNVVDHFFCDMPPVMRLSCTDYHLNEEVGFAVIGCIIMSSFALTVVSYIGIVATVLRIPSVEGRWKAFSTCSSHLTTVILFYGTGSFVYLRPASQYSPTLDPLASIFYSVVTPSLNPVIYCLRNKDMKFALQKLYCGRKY
Summary of the method: as §1

UniProt Q8VFM8 = target: T6, UniProt Q8VFM8
T6 sequence (whole entry): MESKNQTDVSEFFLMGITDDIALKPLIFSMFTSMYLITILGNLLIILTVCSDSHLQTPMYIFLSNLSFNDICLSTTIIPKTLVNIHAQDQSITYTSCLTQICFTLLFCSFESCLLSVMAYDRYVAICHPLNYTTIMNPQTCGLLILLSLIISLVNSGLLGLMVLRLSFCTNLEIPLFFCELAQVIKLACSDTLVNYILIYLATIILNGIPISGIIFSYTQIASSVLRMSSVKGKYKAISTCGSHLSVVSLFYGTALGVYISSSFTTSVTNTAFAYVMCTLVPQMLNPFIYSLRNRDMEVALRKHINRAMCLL
Summary of the method: as §1

Row | SMILES | odorant receptor agonist call (UniProt Q8VF24) | odorant receptor agonist call (UniProt Q8VF43) | odorant receptor agonist call (UniProt Q8VF44) | odorant receptor agonist call (UniProt Q8VF52) | odorant receptor agonist call (UniProt Q8VFG6) | odorant receptor agonist call (UniProt Q8VFM8)
1 | CC(=O)OCc1ccccc1 | inactive | inactive | inactive | inactive | inactive | inactive
2 | COc1ccccc1 |  | inactive |  | inactive |  | inactive
3 | CCCCCCCCC=CC=O |  | inactive |  | inactive |  | inactive
4 | c1ccc2ncccc2c1 |  | inactive |  | active |  | inactive
5 | CCCC=O |  | inactive |  | inactive |  | inactive
6 | CCCCCOC(=O)CCC |  | inactive |  | inactive |  | inactive
7 | C=C1C2CCC(C2)C1(C)C (configuration not stated) |  | inactive |  | inactive |  | inactive
8 | C=CC(=O)CCCCC |  | inactive |  | inactive |  | inactive
9 | O=C(O)CCCCCCCCC(=O)O |  | inactive |  | inactive |  | inactive
10 | CCOC(=O)C(C)CC (configuration not stated) |  | inactive |  | inactive |  | inactive
11 | CCCCCCCOC(=O)C(C)C |  | inactive |  | inactive |  | inactive
12 | CCCC(C)C(=O)OCC (configuration not stated) |  | inactive |  | inactive |  | inactive
13 | CC(C)CCN |  | inactive |  | inactive |  | inactive
14 | CCc1ccc(O)cc1 |  | inactive |  | inactive |  | inactive
15 | CCCCCCC(C)O (configuration not stated) |  | inactive |  | inactive |  | inactive
16 | CCC(C)c1nccnc1OC (configuration not stated) |  | inactive |  | inactive |  | inactive
17 | CC1CCC(C(C)C)C(=O)C1 (configuration not stated) |  | inactive |  | inactive |  | inactive
18 | COc1cnccn1 |  | inactive |  | inactive |  | inactive
19 | CCc1ncc(C)nc1CC |  | inactive |  | inactive |  | inactive
20 | Cc1ccc(C(C)C)cc1 |  | inactive |  | inactive |  | inactive
21 | CSSCc1ccco1 |  | inactive |  | inactive |  | inactive
22 | CC=CC(=O)C1=C(C)CCCC1(C)C |  | inactive |  | active |  | inactive
23 | CCC=CCCCCC=O |  | inactive |  | inactive |  | inactive
24 | CCSSCC |  | inactive |  | inactive |  | inactive
25 | CC(C)=CCCC(C)=CCOC(=O)C(C)C |  | inactive |  | inactive |  | inactive
26 | CNc1ccccc1C(=O)OC |  | inactive |  | inactive |  | inactive
27 | CCc1nccnc1CC |  | inactive |  | inactive |  | inactive
28 | CC1(C)CC(=O)CC(=O)C1 |  | inactive |  | inactive |  | inactive
